Test results reported in the array DNA melting data of Ke et al. (doi:10.1101/2024.01.08.574731).

What was measured:
[1] = melting temperature; fluorescence melt of hairpins on a sequencing array, two-state fit, raised by 9.35 °C to match UV melts; conditions: sodium 0.088 M
Method in brief: (§1)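 With Cy3 and quencher oligos annealed, library hairpins on a sequenced MiSeq flow cell were imaged for Cy3 fluorescence in 50 mM Na-HEPES pH 8.0, 25 mM NaCl, in 2.5 °C steps up to 60 °C. Melting temperature and folding enthalpy were derived from bootstrapped two-state fits of signals normalised to pre-quench Cy3 and to control constructs. Four replicates were combined by inverse variance, with fitted temperatures raised by 9.35 °C to match UV melts.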

[2] = folding enthalpy; higher = less favourable; fluorescence melt of hairpins on a sequencing array, two-state fit; conditions: sodium 0.088 M
Method in brief: as §1

Sequence	Tm [1] [°C]	folding enthalpy [2] [kcal/mol]
GGTCTTGGAAACAAGACC (((((((....)))))))	64.2	-45.2
GCTAGGCGAAAGCTTGGC ((.(.((....)).).))	45.2	-20.6
CGCTCCCGGAAACGGGCG (((..(((....))))))	42.7	-15.3
GCGTCCAGACGC ((((....))))	56.6	-28.7
GTCTAACGAAAGTTGGAC (((.(((....))).)))	52	-19.8
GGGCCCGAAAGGGGACCC ((((((....)))..)))	65.1	-14.4
GGAGTCGAAAGACGTTCC ((((((....)))..)))	37.6	-11.3
GGGTGAGCGAAAGCTCCC (((..(((....))))))	49.1	-12.6
GTGACCGGAAACGGTCGC (.(((((....))))).)	63.5	-19.9
GATCTGGGAAACCAGATC (((((((....)))))))	58.5	-45.4
GATCCTGTACAGGATC ((((((....))))))	60.2	-40.7
GCGAACGAAAGTTTGCGC ((((((....)))..)))	61.8	-41.9
GCAGTAGAAATACTGC ((((((....))))))	54.8	-34.6
GTTCGAGGAAACTCAAAC (((.(((....))).)))	31	-13.8
GGTACCGAAAGGTATACC ((((((....)))..)))	41.4	-15.3
GCTCCGCCGAAAGGCAGC (((..(((....))))))	35.1	-9.89
GAAGGGCGAAAGCCTTTC (((.(((....))).)))	49.4	-17.9
GTGTTGGGAAACCGACAC ((((.((....)).))))	53.6	-45.5
CGCGCGGAAACGCTGCG ((((((....))).)))	57.1	-26.9
GGTGGGAAACCACC (((((....)))))	62.4	-24.4
GACGCCGAAAGGCACGTC ((((((....)))..)))	48.5	-13.4
GTGGAGGGAAACCTTCAC (((.(((....))).)))	47.3	-31.9
GCAGTGCGAAAGCAGCGC ((..(((....)))..))	59.7	-17

Sequence	Tm [1] [°C]	folding enthalpy [2] [kcal/mol]
GTGACCGAAAGGTTGCAC ((((((....)))..)))	42.2	-13.8
GTGTTCGGAAACGGATAC ((.(.((....)).).))	33.6	-25.8
GTGGGTGGAAACACTCAC (((.(((....))).)))	52.1	-37.2
GGAGAGGGAAACCTCCCC ((.((((....)))).))	39.9	-16.2
GCTAGGCGAAAGCTTTGC ((.(.((....)).).))	42.3	-17.6
GATCTCTGGCGAGATC ((((((....))))))	51.6	-33.6
GATCACGAAAGTGAAATC ((((((....)))..)))	30.2	-10.7
GCTTGAGGAAACTTAAGC ((((.((....)).))))	39.7	-26.4
GTTCGCCGAAAGGCTAAC (((.(((....))).)))	44.7	-19.6
GTTTATGGAAACATAGAC ((.((((....)))).))	32.2	-23.7
GATCCACAGTTGGATC ((((((....))))))	49.3	-41
GATCGGAAAGCCGATC ((((((....))))))	51.3	-35.4
GGGTTCGAAAGAAACCCC ((((((....)))..)))	52.5	-18.5
GATCACCCTAGTGATC ((((((....))))))	58.9	-38.9
GTTTATGGAAACATAAGC (.(((((....))))).)	33.7	-20.8
GCGTGGGGAAACCCATGC ((.((((....)))).))	57.9	-42.3
GAATTTGGAAACAAATTC (((((((....)))))))	52	-45.1
GATCGTGCGTACGATC ((((((....))))))	55	-39.5
GATCCCGAAAGGGTTATC ((((((....)))..)))	27.5	-8.18
GTCTACGAAAGTAGGGAC ((((((....)))..)))	32.3	-16.2
GGTGCCGAAAGGCTGACC ((((((....)))..)))	46.8	-13.9
GAATGAGGAAACCCATTC (((((.(....).)))))	36.1	-20.9
GGCTCACGAAAGTGGCC (((.(((....))))))	56.6	-26.3

Sequence	Tm [1] [°C]	folding enthalpy [2] [kcal/mol]
GATCGAATTTTCGATC ((((((....))))))	55.1	-36.1
GTGGCCGCGAAAGCGCAC (((..(((....))))))	48.4	-9.11
GGCTTCGGAAACGGAGCC ((((.((....)).))))	59.1	-42.2
GCCCAGCGAAAGCTCAGC ((..(((....)))..))	32.6	-8.74
GCGGCGCGAAAGCTTCGC (((..((....))..)))	54.1	-16.8
GGGCTTGGAAACGAGCTC (.(((.(....).))).)	42	-29.7
GCATAGCCGAAAGGCTGC (((..(((....))))))	49.3	-12.6
GACCGGACGAAAGTCGTC (((..(((....))))))	37.1	-12.1
GATGTCCGAAAGGAAATC (((.(((....))).)))	43.6	-24
GGCACGCCGAAAGGCGCC (((..(((....))))))	40.3	-6.45
GTGATCGAAAGATTCAC ((((((....))).)))	43.4	-24.1
GCGAGCGATCGC ((((....))))	53.5	-25.3
GACGGCGAAAGCCTAGTC ((((((....)))..)))	47.4	-16.7
GCAGCGCGAAAGCCGTGC (((..((....))..)))	43.9	-15.3
GAAAGCGAAAGCTGTTC ((((((....))).)))	34.1	-10.8
GATGTTGGAAACAGTATC (((..((....))..)))	27	-10.2
GATCCGCTCCCGGATC ((((((....))))))	56.9	-35.8
GTTGACGAAAGTCAAAAC ((((((....)))..)))	38.4	-11.5
GATCTTGCACAAGATC ((((((....))))))	50.8	-33.4
CTTGAGAAATCAAG (((((....)))))	35.6	-11.1
GATCGTCTCTACGATC ((((((....))))))	54.5	-38.4
GATCGTTGCAACGATC ((((((....))))))	59.2	-59.5
GGACGTGGAAACATGTCC ((((.((....)).))))	53.7	-38.5
